Source: ChEMBL document CHEMBL1145760, “Design, synthesis and biological evaluation of benzimidazole/benzothiazole and benzoxazole derivatives as cyclooxygenase inhibitors” (Bioorg Med Chem Lett, 2003)

Legend:
[1] = target: T1, Prostaglandin G/H synthase 2 (Homo sapiens, UniProt P35354); assay: Inhibitory activity against Prostaglandin G/H synthase 2 in human whole blood assay as LPS induced PGE-2 generation.; assay type: tissue-based
T1 sequence (P35354 whole entry): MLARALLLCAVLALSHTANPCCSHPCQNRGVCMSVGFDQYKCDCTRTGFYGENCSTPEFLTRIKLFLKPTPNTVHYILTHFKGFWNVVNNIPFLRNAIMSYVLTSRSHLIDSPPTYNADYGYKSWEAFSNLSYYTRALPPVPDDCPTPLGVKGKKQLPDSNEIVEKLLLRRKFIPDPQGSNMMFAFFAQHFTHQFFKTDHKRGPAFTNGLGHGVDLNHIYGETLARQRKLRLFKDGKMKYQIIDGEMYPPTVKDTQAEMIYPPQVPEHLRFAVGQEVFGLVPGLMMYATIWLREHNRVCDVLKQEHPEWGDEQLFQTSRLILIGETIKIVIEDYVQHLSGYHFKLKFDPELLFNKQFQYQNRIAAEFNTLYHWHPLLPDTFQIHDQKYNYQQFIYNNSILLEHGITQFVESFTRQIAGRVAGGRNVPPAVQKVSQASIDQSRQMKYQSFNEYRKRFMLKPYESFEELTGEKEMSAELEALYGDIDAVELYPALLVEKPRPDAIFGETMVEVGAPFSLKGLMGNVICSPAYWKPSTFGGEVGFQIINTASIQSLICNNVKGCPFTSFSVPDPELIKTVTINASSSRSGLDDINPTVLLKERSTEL

[2] = target: T2, Prostaglandin G/H synthase 1 (Homo sapiens, UniProt P23219); assay: Inhibitory activity against Prostaglandin G/H synthase 1 in human whole blood assay as TXB2 generation; assay type: tissue-based
Method in brief: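 COX-1 activity measured in human whole blood by TXB2 generation. IC50 values were estimated by nonlinear regression of dose–response curves and are the average of three determinations.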

[3] = target: T2, Prostaglandin G/H synthase 1; assay: Ratio for inhibition of COX-1 to that of COX-2

T2 sequence (P23219 whole entry): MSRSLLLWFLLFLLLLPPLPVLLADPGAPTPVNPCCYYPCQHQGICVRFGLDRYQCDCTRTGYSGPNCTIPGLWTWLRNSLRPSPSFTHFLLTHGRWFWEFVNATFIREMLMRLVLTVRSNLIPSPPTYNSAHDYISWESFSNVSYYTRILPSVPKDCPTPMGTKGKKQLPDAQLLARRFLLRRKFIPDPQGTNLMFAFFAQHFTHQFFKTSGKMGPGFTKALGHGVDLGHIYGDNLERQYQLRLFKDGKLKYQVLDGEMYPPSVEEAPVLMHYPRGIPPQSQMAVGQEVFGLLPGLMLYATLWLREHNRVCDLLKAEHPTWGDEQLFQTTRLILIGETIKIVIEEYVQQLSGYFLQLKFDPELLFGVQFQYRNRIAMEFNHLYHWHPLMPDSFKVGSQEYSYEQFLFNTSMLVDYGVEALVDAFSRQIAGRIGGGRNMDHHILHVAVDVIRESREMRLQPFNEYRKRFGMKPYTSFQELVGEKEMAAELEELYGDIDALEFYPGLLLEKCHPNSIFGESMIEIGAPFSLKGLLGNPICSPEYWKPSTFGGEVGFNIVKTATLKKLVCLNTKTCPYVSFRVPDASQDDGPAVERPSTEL

| SMILES | IC50 [1] [nM] | IC50 [2] [µM] | Ratio [3] |
| --- | --- | --- | --- |
| CCCCCCCCCCCCCCCc1cccc(OCC)c1CSc1nc2ccc(C)cc2[nH]1 | > 10000 |  |  |
| CCCCCCCCCCCCCCCc1cccc(OC)c1CSc1nc2ccccc2o1 | 2770 | > 500 | > 220 |
| CCCCCCCCCCCCCCCc1cccc(OC)c1CSc1nc2ccccc2s1 | 1060 | > 500 | > 470 |
| CCCCCCCCCCCCCCCc1cccc(OCC)c1CSc1nc2cc(OC)ccc2[nH]1 |  |  | > 80 |
| CCCCCCCCCCCCCCCc1cccc(OC)c1CSc1nc2ccccc2[nH]1 | > 10000 |  |  |
| CCCCCCCCCCCCCCCc1cccc(OCC)c1CSc1nc2ccc(OC)cc2[nH]1 | 6250 | > 500 |  |
| CCCCCCCCCCCCCCCc1cccc(OCC)c1CSc1nc2ccc(OC(F)F)cc2[nH]1 | > 10000 |  |  |
| CCCCCCCCCCCCCCCc1cccc(OCC)c1CSc1nc2ccccc2[nH]1 | 1470 | > 500 | > 340 |
| CCCCCCCCCCCCCCCc1cccc(OCC)c1CSc1nc2ccccc2s1 | > 10000 |  |  |
| CCCCCCCCCCCCCCCc1cccc(O)c1CSc1nc2cc(OC)ccc2[nH]1 | 1000 | 384 | 384 |
| CCCCCCCCCCCCCCCc1cccc(OC)c1CSc1nc2cc(OC(F)F)ccc2[nH]1 | > 10000 |  |  |
| CCCCCCCCCCCCCCCc1cccc(OCC)c1CSc1nc2ccccc2o1 | > 10000 |  |  |

Now from value to compound:

| IC50 [1] [nM] | IC50 [2] [µM] | Ratio [3] | SMILES |
| --- | --- | --- | --- |
| > 10000 |  |  | CCCCCCCCCCCCCCCc1cccc(OC)c1CSc1nc2cc(OC)ccc2[nH]1 |
| 3840 | > 500 |  | CCCCCCCCCCCCCCCc1cccc(OCC)c1CSc1nc2ccc([N+](=O)[O-])cc2[nH]1 |
|  |  | > 220 | CCCCCCCCCCCCCCCc1cccc(OC)c1CSc1nc2cc([N+](=O)[O-])ccc2[nH]1 |
| 2270 | > 500 |  | CCCCCCCCCCCCCCCc1cccc(OC)c1CSc1nc2ccc([N+](=O)[O-])cc2[nH]1 |
| 2630 | > 500 | > 190 | CCCCCCCCCCCCCCCc1cccc(OC)c1CSc1nc2cc(C)ccc2[nH]1 |
|  |  | > 130 | CCCCCCCCCCCCCCCc1cccc(OCC)c1CSc1nc2cc([N+](=O)[O-])ccc2[nH]1 |
